ChEMBL document CHEMBL3779892, “Increasing the binding affinity of VEGFR-2 inhibitors by extending their hydrophobic interaction with the active site: Design, synthesis and biological evaluation of 1-substituted-4-(4-methoxybenzyl)phthalazine derivatives” (Eur J Med Chem, 2016)

Tests used:
Assay type in all cases: functional
[1] = Growth inhibition of human HCT15 cells at 10 uM after 48 hrs by sulforhodamine B assay; details: HCT-15, 48 h, read-out: GI
Summary of the method: (§1)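 Run at NCI on the 60-line panel. Cells grown in RPMI 1640 with 5% FBS and 2 mM L-glutamine, plated at 5000–40,000 cells/well by doubling time, and held 24 h at 37 °C before dosing. Drug (DMSO stock) given at a single final 10 µM in triplicate wells for 48 h. Adherent cells fixed with cold TCA (10% final), suspension cells with 16% TCA. SRB stain read at 515 nm. Percent growth from Tz, C and Ti.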

NCI-H23 = assay: Growth inhibition of human NCI-H23 cells at 10 uM after 48 hrs by sulforhodamine B assay; details: NCI-H23, 48 h, read-out: GI; summary of the method: as §1
[2] = Growth inhibition of human SKOV3 cells at 10 uM after 48 hrs by sulforhodamine B assay; details: SK-OV-3, 48 h, read-out: GI; summary of the method: as §1
[3] = Growth inhibition of human RXF393 cells at 10 uM after 48 hrs by sulforhodamine B assay; details: RXF 393, 48 h, read-out: GI; summary of the method: as §1
KM12 = assay: Growth inhibition of human KM12 cells at 10 uM after 48 hrs by sulforhodamine B assay; details: KM12, 48 h, read-out: GI; summary of the method: as §1
CCRF-CEM = assay: Growth inhibition of human CCRF-CEM cells at 10 uM after 48 hrs by sulforhodamine B assay; details: read-out: GI; summary of the method: as §1
[4] = Growth inhibition of human RPMI8226 cells at 10 uM after 48 hrs by sulforhodamine B assay; details: RPMI-8226, 48 h, read-out: GI; summary of the method: as §1
NCI-H460 = assay: Growth inhibition of human NCI-H460 cells at 10 uM after 48 hrs by sulforhodamine B assay; details: NCI-H460, 48 h, read-out: GI; summary of the method: as §1
NCI-H522 = assay: Growth inhibition of human NCI-H522 cells at 10 uM after 48 hrs by sulforhodamine B assay; details: NCI-H522, 48 h, read-out: GI; summary of the method: as §1
A498 = assay: Growth inhibition of human A498 cells at 10 uM after 48 hrs by sulforhodamine B assay; details: A498, 48 h, read-out: GI; summary of the method: as §1
[5] = Growth inhibition of human HCT116 cells at 10 uM after 48 hrs by sulforhodamine B assay; details: HCT-116, 48 h, read-out: GI; summary of the method: as §1
MDA-MB-231 = assay: Growth inhibition of human MDA-MB-231 cells at 10 uM after 48 hrs by sulforhodamine B assay; details: MDA-MB-231, 48 h, read-out: GI; summary of the method: as §1
[6] = Growth inhibition of human Caki1 cells at 10 uM after 48 hrs by sulforhodamine B assay; details: CAKI-1, 48 h, read-out: GI; summary of the method: as §1
NCI-H226 = assay: Growth inhibition of human NCI-H226 cells at 10 uM after 48 hrs by sulforhodamine B assay; details: NCI-H226, 48 h, read-out: GI; summary of the method: as §1
[7] = Growth inhibition of human BT549 cells at 10 uM after 48 hrs by sulforhodamine B assay; details: BT-549, 48 h, read-out: GI; summary of the method: as §1
[8] = Growth inhibition of human IGROV1 cells at 10 uM after 48 hrs by sulforhodamine B assay; details: IGROV-1, 48 h, read-out: GI; summary of the method: as §1
[9] = Growth inhibition of human OVCAR4 cells at 10 uM after 48 hrs by sulforhodamine B assay; details: OVCAR-4, 48 h, read-out: GI; summary of the method: as §1
[10] = Growth inhibition of human SF268 cells at 10 uM after 48 hrs by sulforhodamine B assay; details: SF-268, 48 h, read-out: GI; summary of the method: as §1
[11] = Growth inhibition of human PC3 cells at 10 uM after 48 hrs by sulforhodamine B assay; details: PC-3, 48 h, read-out: GI; summary of the method: as §1
Malme-3M = assay: Growth inhibition of human MALME-3M cells at 10 uM after 48 hrs by sulforhodamine B assay; details: read-out: GI; summary of the method: as §1
[12] = Growth inhibition of human Hs 578T cells at 10 uM after 48 hrs by sulforhodamine B assay; details: read-out: GI; summary of the method: as §1
[13] = Growth inhibition of human OVCAR5 cells at 10 uM after 48 hrs by sulforhodamine B assay; details: OVCAR-5, 48 h, read-out: GI; summary of the method: as §1
786-0 = assay: Growth inhibition of human 786-0 cells at 10 uM after 48 hrs by sulforhodamine B assay; details: 786-0, 48 h, read-out: GI; summary of the method: as §1

| SMILES | inhibition of growth at 10 µM [1] | inhibition of growth at 10 µM (NCI-H23) | inhibition of growth at 10 µM [2] | inhibition of growth at 10 µM [3] | inhibition of growth at 10 µM (KM12) | inhibition of growth at 10 µM (CCRF-CEM) | inhibition of growth at 10 µM [4] | inhibition of growth at 10 µM (NCI-H460) | inhibition of growth at 10 µM (NCI-H522) | inhibition of growth at 10 µM (A498) | inhibition of growth at 10 µM [5] | inhibition of growth at 10 µM (MDA-MB-231) | inhibition of growth at 10 µM [6] | inhibition of growth at 10 µM (NCI-H226) | inhibition of growth at 10 µM [7] | inhibition of growth at 10 µM [8] | inhibition of growth at 10 µM [9] | inhibition of growth at 10 µM [10] | inhibition of growth at 10 µM [11] | inhibition of growth at 10 µM (Malme-3M) | other results |
| --- | --- | --- | --- | --- | --- | --- | --- | --- | --- | --- | --- | --- | --- | --- | --- | --- | --- | --- | --- | --- | --- |
| COc1ccc(Cc2nnc(Nc3ccc(NC(=O)Nc4ccc(Cl)c(C(F)(F)F)c4)cc3)c3ccccc23)cc1 | 40% | < 30% | 38% | 72% | 51% | 55% | 66% | 36% | 68% | < 30% | 53% | 41% | < 30% | < 30% | < 30% | 53% | 60% | < 30% | 45% | < 30% | inhibition of growth at 10 µM [12]: 48%; inhibition of growth at 10 µM [13]: 30%; inhibition of growth at 10 µM (786-0): 62% |
| COc1ccc(Cc2nnc(Nc3ccc(NC(=O)Nc4ccc(C#N)cc4)cc3)c3ccccc23)cc1 | 36% | < 30% | 37% | 110% | 37% | 47% | 95% | 40% | 54% | 54% | 44% | 63% | < 30% | < 30% | 51% | 46% | < 30% | < 30% | 41% | 42% | inhibition of growth at 10 µM [12]: 105%; inhibition of growth at 10 µM [13]: < 30%; inhibition of growth at 10 µM (786-0): 83% |
| COc1ccc(Cc2nnc(Nc3ccc(NC(=O)Nc4ccc(Cl)cc4)cc3)c3ccccc23)cc1 | 41% | < 30% | < 30% | 79% | 39% | 42% | 75% | 110% | 43% | 32% | 42% | 30% | < 30% | < 30% | 37% | < 30% | < 30% | < 30% | 31% | < 30% | inhibition of growth at 10 µM [12]: 75%; inhibition of growth at 10 µM [13]: < 30%; inhibition of growth at 10 µM (786-0): 58% |
| COc1ccc(Cc2nnc(Nc3ccc(NC(=O)Nc4ccccc4Cl)cc3)c3ccccc23)cc1 | < 30% | < 30% | < 30% | 48% | < 30% | < 30% | 33% | < 30% | 33% | 44% | < 30% | < 30% | < 30% | < 30% | < 30% | < 30% | < 30% | < 30% | < 30% | < 30% | inhibition of growth at 10 µM [12]: < 30%; inhibition of growth at 10 µM [13]: < 30%; inhibition of growth at 10 µM (786-0): 41% |
